Source: ChEMBL document CHEMBL1122850, “Synthesis of 6-anilino-2-thiouracils and their inhibition of human placenta iodothyronine deiodinase” (J Med Chem, 1985)

Key:
[1] = target: T1, Thyroxine 5-deiodinase (Homo sapiens) (UniProt P55073); assay: Inhibition of Human Placenta Inner-Ring Iodothyronine 5-deiodinase at the compound concentration of 5 mM
T1 sequence (whole entry): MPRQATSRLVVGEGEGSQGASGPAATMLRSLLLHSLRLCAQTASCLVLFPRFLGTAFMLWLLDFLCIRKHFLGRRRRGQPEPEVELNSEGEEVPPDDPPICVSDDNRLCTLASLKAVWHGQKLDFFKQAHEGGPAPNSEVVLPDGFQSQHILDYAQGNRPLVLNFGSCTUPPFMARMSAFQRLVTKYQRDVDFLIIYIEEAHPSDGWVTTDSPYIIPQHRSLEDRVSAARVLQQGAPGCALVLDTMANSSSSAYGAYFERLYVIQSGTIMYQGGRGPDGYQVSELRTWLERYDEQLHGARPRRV
Outline: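 Human placenta microsomal fraction (225 μg/tube) incubated 60 min at 37 °C with 290 pmol T4 in 0.1 M potassium phosphate–0.01 M EDTA, pH 7.4, with 0.25 mM DTT. Inhibitors at 5 mM, diluted from 30 mM stocks in 0.04 M NaOH. rT3 formed measured by radioimmunoassay. Inhibition relative to uninhibited control, quadruplicate incubations.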

[2] = target: T1, Thyroxine 5-deiodinase (Homo sapiens); assay: Inhibition of Human placenta inner-ring Iodothyronine 5-deiodinase activity measured as rT3 production in presence of DTT concentrations of 0.2 mM
Outline: (§1)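 Placenta microsomes (225 μg/tube) incubated with 290 pmol T4 in 0.1 M potassium phosphate–0.01 M EDTA (pH 7.4), 60 min, 37 °C. DTT varied over 0.2–100 mM in place of 0.25 mM. Inhibitor present at 5 mM. rT3 production (pmol/tube) measured by radioimmunoassay and compared with control tubes without inhibitor. Quadruplicate incubations.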

[3] = target: T1, Thyroxine 5-deiodinase (Homo sapiens); assay: Inhibition of Human placenta inner-ring Iodothyronine 5-deiodinase activity measured as rT3 production in presence of DTT concentrations of 1.56 mM; outline: as §1
[4] = target: T1, Thyroxine 5-deiodinase (Homo sapiens); assay: Inhibition of Human placenta inner-ring Iodothyronine 5-deiodinase activity measured as rT3 production in presence of DTT concentrations of 100 mM; outline: as §1
[5] = target: T1, Thyroxine 5-deiodinase (Homo sapiens); assay: Inhibition of Human placenta inner-ring Iodothyronine 5-deiodinase activity measured as rT3 production in presence of DTT concentrations of 12.5 mM; outline: as §1

| SMILES | inhibition [1] | rT3 Production [2] | rT3 Production [3] | rT3 Production [4] | rT3 Production [5] |
| --- | --- | --- | --- | --- | --- |
| Oc1cc(Nc2ccccc2)nc(S)n1 | 31% | – | – | – | – |
| CCc1ccc(Nc2cc(=O)[nH]c(=S)n2C)cc1 | 2% | – | – | – | – |
| Cn1c(=S)[nH]c(N)c(Cc2ccccc2)c1=O | 79% | – | – | – | – |
| CCCCc1ccc(Nc2cc(O)nc(S)n2)cc1 | 96% | 0.2 pmol/tube | 0.8 pmol/tube | 4.1 pmol/tube | 2.5 pmol/tube |
| CCc1ccc(Nc2cc(O)nc(S)n2)cc1 | 85% | – | – | – | – |

The remaining lines, values ahead:

| inhibition [1] | rT3 Production [2] | rT3 Production [3] | rT3 Production [4] | rT3 Production [5] | SMILES |
| --- | --- | --- | --- | --- | --- |
| 29% | 2.6 pmol/tube | 13.3 pmol/tube | 104 pmol/tube | 43.3 pmol/tube | CCCc1cc(=O)[nH]c(=S)[nH]1 |
| 0% | – | – | – | – | CCc1ccc(Nc2cc(=O)n(C)c(=S)[nH]2)cc1 |
| 20% | – | – | – | – | CCCCc1ccc(Nc2cc(=O)n(C)c(=S)[nH]2)cc1 |
| 16% | – | – | – | – | Nc1cc(O)nc(S)n1 |
